Measured values: PMC7529613 (International Journal for Parasitology: Drugs and Drug …, 2020)

Key:
T. gondii = T. gondii growth inhibitory assay; format: cell-based, Toxoplasma gondii; settings: for IC50: read-out: IC50 T. gondii (anti-Toxoplasma IC50); for selectivity ratio at 48 h: human, Selectivity index (SI) = Cytotoxicity IC50/Anti-parasitic IC50, HFF cytotoxicity IC50 / anti-Toxoplasma IC50
Summary of the method: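 YFP-expressing RH-strain tachyzoites (~3500/well) were added to confluent HFF in supplemented IMDM. Test compound in DMSO (20 μM single dose, or 0–8 μM / 0–40 μM series) was added immediately or 2 h post-infection. Atovaquone 0.48 μM was the positive control; DMSO the negative. After 48 h at 37 °C/5% CO2, parasite YFP fluorescence was quantified by microscopy. IC50 came from triplicate-mean dose–response curves. SI = HFF cytotoxicity IC50/anti-Toxoplasma IC50.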

Cytotoxicity assay [1] = format: cell-based; settings: human, uninfected HFF cells
Summary of the method: (§1)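 Confluent host cells were used: HCT-8 in phenol-red-free supplemented RPMI 1640, HFF in phenol-red-free DMEM with 10% FBS. Test compound in DMSO was added at 0–700 μM, with matched DMSO controls, for 48 h at 37 °C/5% CO2. WST-1 was added for 1 h in the dark and absorbance read at 420 nm. Viability inhibition was taken relative to DMSO. IC50 came from dose–response curves of triplicate means.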

C. parvum = C. parvum growth inhibitory assay; format: cell-based, Cryptosporidium parvum
Summary of the method: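 Sporozoites were excysted (HBSS, 60 min at 37 °C, then 1.5% sodium taurocholate, 60 min) and […]. 4 × 10^4 were added per well to confluent HCT-8 cells in supplemented RPMI-1640. […] After 72 h at 37 °C/5% CO2: fixed, antibody-stained, microscopy fluorescence quantified. […] Triplicate, ≥3 repeats.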

Cytotoxicity assay [2] = format: cell-based; settings: human, uninfected HCT-8 cells
Summary of the method: as §1

Cryptosporidium = settings: read-out: anti-Cryptosporidium IC50; ref Li et al., 2019; cited from earlier work
[3] = Toxoplasma gondii, HFF, 48 h, read-out: Inhibition of T. gondii growth

Work on O=C(NC(=O)c1ccc(F)c(F)c1F)OC12CC3CC(CC(C3)C1)C2 [JS-2-49, Adamantan-1-yl (2,3,4-trifluorobenzoyl)carbamate] yielded an IC50 (T. gondii; Toxoplasma gondii, HFF, 48 h) of 12.1 µM, an inhibition at 20 µM (T. gondii; [3]) of ~90% and a selectivity ratio at 48 h (T. gondii) of 5.4. It also gave an IC50 at 48 h (Cytotoxicity assay [1]) of 65.5 µM.

With COc1ccccc1C(=O)NC(=O)NC(=O)c1ccccc1OC [JS-1-09, N,N′-Carbonylbis(2-methoxybenzamide)] the “Inhibition of T. gondii growth” value (T. gondii; 8 μM compound, 48 h) was “almost completely inhibited”, the “Selectivity index (SI) = Cytotoxicity IC50/Anti-parasitic IC50” value (T. gondii; HFF cytotoxicity IC50 / anti-Toxoplasma IC50) was 52.9 and the IC50 (T. gondii; Toxoplasma gondii, HFF, 48 h) was 1.21 µM. The inhibition at 20 µM (T. gondii; [3]) was ~100%, the selectivity ratio at 48 h (T. gondii) was ~53 and the IC50 at 48 h (Cytotoxicity assay [1]) was 64 µM.

In the case of CC(C)=CCC/C(C)=C\COC(=O)NC(=O)C12CC3CC(CC(C3)C1)C2 [GMG-1-09, (Z)-3,7-Dimethylocta-2,6-dien-1-yl (adamantane-1-carbonyl)carbamate], the “IC50 T. gondii (anti-Toxoplasma IC50)” value (T. gondii; YFP-expressing RH tachyzoites in HFF cells, 48 h of culture) is reported as “not potent”, the inhibition at 20 µM (C. parvum; Cryptosporidium parvum, HCT-8, read-out: Inhibition of C. parvum growth) is reported as ~70% and the selectivity ratio at 72 h (C. parvum; human, Selectivity index (SI) = Cytotoxicity IC50/Anti-parasitic IC50, HCT-8 cytotoxicity IC50 / anti-Cryptosporidium IC50) is reported as ~14. For the same compound, the IC50 at 48 h (Cytotoxicity assay [2]) was 450 µM.

In the case of O=C1C(O)=C([C@H]2CC[C@H](c3ccc(Cl)cc3)CC2)C(=O)c2ccccc21 [atovaquone, reference compound], the inhibition at 0.5 µM (T. gondii; [3]) is reported as ~100%.

O=C(NC(=O)c1ccc(F)c(F)c1F)OC1C2CC3CC(C2)CC1C3 (stereo not drawn) [JS-2-35, Adamantan-2-yl (2,3,4-trifluorobenzoyl)carbamate] gave an IC50 (T. gondii; Toxoplasma gondii, HFF, 48 h) of 10.5 µM, an inhibition at 20 µM (T. gondii; [3]) of ~80% and a selectivity ratio at 48 h (T. gondii) of 5.6. The IC50 at 48 h (Cytotoxicity assay [1]) was 59.2 µM.

In the case of NC[C@@H]1O[C@H](O[C@H]2[C@@H](O)[C@H](O[C@@H]3[C@@H](O)[C@H](N)C[C@H](N)[C@H]3O[C@H]3O[C@H](CO)[C@@H](O)[C@H](O)[C@H]3N)O[C@@H]2CO)[C@H](N)[C@@H](O)[C@@H]1O [paromomycin], the IC50 (Cryptosporidium) is listed as 450 µM.

In the case of CC(C)=CCC/C(C)=C/CNC(=O)NC(=O)c1ccc(F)c(F)c1F [JS-2-20, (E)-N-((3,7-Dimethylocta-2,6-dien-1-yl)carbamoyl)-2,3,4-trifluorobenzamide], the IC50 (T. gondii; Toxoplasma gondii, HFF, 48 h) is reported as 10.9 µM, the inhibition at 20 µM (T. gondii; [3]) is reported as ~80% and the selectivity ratio at 48 h (T. gondii) is reported as 5.7. The IC50 at 48 h (Cytotoxicity assay [1]) was 62.6 µM.
